Measured values reported in ChEMBL document CHEMBL4387709, “Discovery of Quinoline Analogues as Potent Antivirals against Enterovirus D68 (EV-D68)” (J Med Chem, 2019).

Assays:
enterovirus D68 = assay: Antiviral activity against Enterovirus D68 US/KY/14-18953 infected in human RD cells assessed as inhibition of virus-induced cytopathic effect incubated for 5 mins under shaking condition and measured after 3 days by neutral red dye-based photometric method; format: functional, organism-based; details: Enterovirus D, US/KY/14-18953, RD
Summary of the method: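 RD cells seeded one day ahead to ~90% confluence, PBS (Mg/Ca) wash, infected at ~MOI 0.01 with EV-D68 in DMEM/2% FBS/30 mM MgCl2 at 33 °C, 5% CO2. Compounds and 1% P/S added after 1 h. Plates shaken ~5 min, held 3 days, viable cells stained with neutral red (66 µg/ml), A540 read. EC50 from dose-response fits, triplicates.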

RD = assay: Cytotoxicity against human RD cells after 3 days by neutral red dye-based photometric method; format: cell-based; details: rd, 72 h
[1] = Selectivity index, ratio of CC50 for human RD cells to EC50 for Enterovirus D68 US/KY/14-18953 infected in human RD cells; format: toxicity, cell-based; details: read-out: Ratio CC50/EC50

| SMILES | EC50 (enterovirus D68) [µM] | CC50 (RD) [µM] | selectivity ratio [1] |
| --- | --- | --- | --- |
| Cc1ccc2c(c1)c1c3n2CCNC3CCC1 (stereo not given) | 8.4 | 19 |  |
| CCN(CC)CCNC(=O)c1cc(-c2ccsc2)nc2ccccc12 | 1 | 46.9 | 46.9 |
| O=C(NC1CN2CCC1CC2)c1cc(-c2ccccc2)nc2ccccc12 (stereo not given) | 3.5 | 46.5 | 13.3 |
| CCN(CC)CCNC(=O)c1cc(-c2ccc3c(c2)OCCO3)nc2ccccc12 | 9 | 49.9 | 5.5 |
| CN(C)CCCNC(=O)c1cc(-c2cccs2)nc2ccccc12 | 0.7 | 40.5 | 57.9 |
| CC(C)Oc1cc(C(=O)NCCN2CCCC2)c2ccccc2n1 | 1.7 | 36.9 | 21.7 |
| CCN(CC)CCNC(=O)c1cc(-c2ccc(Cl)s2)nc2ccccc12 | 0.8 | 6.1 | 7.6 |
| CCC(C)Oc1cc(C(=O)NCCN(CC)CC)c2ccccc2n1 (stereo not given) | 2.8 | 15.7 | 5.6 |
| O=C(NCCCn1ccnc1)c1cc(-c2cccs2)nc2ccccc12 | 8.9 | 55.7 | 6.3 |
| CCC(CC)Oc1cc(C(=O)NCCN(CC)CC)c2ccccc2n1 | > 10 | 9.5 |  |
| CCN(CC)CCNC(=O)c1cc(-c2ccccc2OC)nc2ccccc12 | 13.9 | 75.9 | 5.5 |
| CCN(CC)CCNC(=O)c1cc(-c2ccccc2)nc2ccc(OC)cc12 | 12.3 | 27.5 | 2.2 |
| CN(C)CCNC(=O)c1cc(-c2ccccc2)nc2ccc(F)cc12 | 0.6 | 38.8 | 64.7 |
| CCN(CC)CCNC(=O)c1cc(-c2ccncc2)nc2ccccc12 | 6.6 | 174 | 26.3 |
| CN(C)c1ccc(NC(=O)c2cc(-c3ccccc3)nc3ccccc23)cc1 | > 100 | > 350 | > 3.5 |
| CC(C)Oc1cc(C(=O)NCCN(C)C)c2ccccc2n1 | 1.7 | 38.5 | 22.6 |
| CCN(CC)CCNC(=O)c1cc(OC)nc2ccccc12 | 52.5 | > 250 | > 4.8 |
| CCN(CC)CCNC(=O)c1cc(OCC(F)(F)F)nc2ccccc12 | 3.5 | 33.1 | 9.5 |
| CCN(CC)CCNC(=O)c1cc(-c2cccc(OC)c2)nc2ccccc12 | 1.6 | 36.5 | 22.8 |
| CN(C)CCNC(=O)c1cc(-c2ccccc2)nc2ccc(Cl)cc12 | 1.2 | 14.3 | 11.9 |
| CCN(CC)CCNC(=O)c1cc(-c2cnc(N(C)C)nc2)nc2ccccc12 | 24.6 | 74.2 | 3 |
| NNC(=O)c1cc(-c2cccs2)nc2ccccc12 | 11.9 | > 100 | > 8.4 |
| CCCOc1cc(C(=O)NCCN(CC)CC)c2ccccc2n1 | 4.9 | 46.7 | 9.5 |
| CCN(CC)CCNC(=O)c1cc(-c2ccoc2)nc2ccccc12 | 1.5 | 122 | 81.7 |
| CC(C)Oc1cc(C(=O)NCCN)c2ccccc2n1 | 3.5 | 149 | 42.5 |
| CCN(CC)CCNC(=O)c1cc(-c2cnn(C)c2)nc2ccccc12 | > 100 | 251 |  |
| CCN(CC)CCNC(=O)c1cc(-c2ccc(CN3CCOCC3)cc2)nc2ccccc12 | > 80 | 79.2 |  |

| SMILES | EC50 (enterovirus D68) [µM] | CC50 (RD) [µM] | selectivity ratio [1] |
| --- | --- | --- | --- |
| COc1ccc2nc(-c3ccccc3)cc(C(=O)NCCN(C)C)c2c1 | 8.1 | 31.8 | 3.9 |
| CC(C)Oc1cc(C(=O)N2CCN(C)CC2)c2ccccc2n1 | > 100 | > 300 |  |
| CCN(CC)CCNC(=O)c1cc(-c2cnc(OC)nc2)nc2ccccc12 | 87.6 | 174 | 2 |
| CCN(CC)CCNC(=O)c1cc(-c2c(C)noc2C)nc2ccccc12 | > 50 | 129 |  |
| CCOc1cc(C(=O)NCCN(CC)CC)c2ccccc2n1 | 5.9 | 165 | 27.9 |
| CCN(CC)CCNC(=O)c1cc(-c2ccc(OC)cc2)nc2ccccc12 | 2.4 | 31.6 | 13.2 |
| CCN(CC)CCNC(=O)c1cc(-c2ccn[nH]2)nc2ccccc12 | 19.4 | 132 | 6.8 |
| CCN(CC)CCNC(=O)c1cc(-c2ccc(-c3ccccc3)cc2)nc2ccccc12 | > 10 | 9.8 |  |
| O=C(NCCN1CCCC1)c1cc(-c2ccccc2)nc2ccccc12 | 0.4 | 46.7 | 117 |
| CCN(CC)CCNC(=O)c1cc(-c2cccs2)nc2ccccc12 | 0.6 | 37.4 | 62.3 |
| CCN(CC)CCNC(=O)c1cc(OC(C)C)nc2ccccc12 | 2.5 | 111 | 44.5 |
| CCOCCOc1cc(C(=O)NCCN(CC)CC)c2ccccc2n1 | 12.2 | 144 | 11.8 |
| CCN(CC)CCNC(=O)c1cc(-c2ccccc2)nc2ccc(F)cc12 | 1.3 | 24.9 | 19.2 |
| CCN(CC)CCCNC(=O)c1cc(-c2ccccc2)nc2ccccc12 | 9.6 | 45.4 | 4.7 |
| CCN(CC)CCNC(=O)c1cc(OCc2ccccc2)nc2ccccc12 | 1.1 | 13.5 | 12.3 |
| CCN(CC)CCNC(=O)c1cc(-c2ccc3c(c2)CCO3)nc2ccccc12 | 1.6 | 29.5 | 18.4 |
| CC(C)Oc1cc(C(=O)NCCN2CCOCC2)c2ccccc2n1 | 17.5 | > 250 | > 14.3 |
| CC(C)Oc1cc(C(=O)NC2CCN(C)CC2)c2ccccc2n1 | 17.8 | 101 | 5.7 |
| CCN(CC)CCNC(=O)c1cc(/C=C/c2ccccc2)nc2ccccc12 | 0.8 | 11.5 | 14.4 |
| CCN(CC)CCNC(=O)c1cc(-c2ccnn2C)nc2ccccc12 | 36.3 | 133 | 3.7 |
| CC(C)Oc1cc(C(=O)NCCCN(C)C)c2ccccc2n1 | 11.4 | 122 | 10.7 |
| CCN(CC)CCNC(=O)c1cc(-c2ccc(COC)cc2)nc2ccccc12 | 17.4 | 46.6 | 2.7 |
| N=C(N)NC(=O)c1cc(-c2ccccc2)nc2ccccc12 | 34.7 | > 250 | > 7.2 |
| CC(C)Oc1cc(C(=O)NCCN2CCN(C)CC2)c2ccccc2n1 | 25.9 | 88.8 | 3.4 |
| CCN(CC)CCNC(=O)c1cc(OC2CCCC2)nc2ccccc12 | 6.8 | 11.7 | 1.7 |
| CCN(CC)CCNC(=O)c1cc(-c2ccccc2)nc2ccc(Cl)cc12 | 1.9 | 13.5 | 7.1 |
| CCN(CC)CCNC(=O)c1cc(-c2ccccc2)nc2ccccc12 | 0.8 | 45.1 | 56.4 |
